pIC50: −log10 of the molar value. Active and inactive are the calls of the source. The rule behind the calls is not given here.
Assays:
MCF7 [1] = experiment: Cytotoxicity against Pgp deficient human MCF7 cells after 72 hrs by sulforhodamine B test; assay type: functional, cell-based; details: MCF7, 72 h
[2] = Cytotoxicity against Pgp deficient human LCC6 cells after 72 hrs by sulforhodamine B test; assay type: functional, cell-based; details: C6, 72 h
Bos taurus [3] = species on record: Bos taurus; experiment: Induction of calf brain tubulin polymerization at 10 uM in absence of GTP by spectrophotometric assay
MCF7 [4] = experiment: Resistance index, Ratio of IC50 for multidrug resistant Pgp expressing human NCI/ADR cells to IC50 for Pgp deficient human MCF7 cells; assay type: functional; design: reference not given here
Bos taurus [5] = species on record: Bos taurus; experiment: Induction of calf brain tubulin polymerization at 10 uM by spectrophotometric assay
In short: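 Calf brain microtubule protein diluted to 1 mg/mL in MES buffer with 3 M glycerol; taxoid at 10 µM. Assembly followed at 37 °C as turbidity change at 350 nm. 6 mM CaCl2 added after 50 min to follow depolymerization. Tubulin is 85% of the protein. Runs used either centrifuged tubulin or tubulin used as stored, with 1 mM GTP in some runs.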

[6] = Cytotoxicity against multidrug resistant Pgp expressing human LCC6 cells after 72 hrs by sulforhodamine B test; assay type: functional, cell-based; details: LCC-6, 72 h
C6 = experiment: Resistance index, Ratio of IC50 for multidrug resistant Pgp expressing human LCC6 cells to IC50 for Pgp deficient human LCC6 cells; assay type: functional; design: reference not given here
[7] = Cytotoxicity against multidrug resistant Pgp expressing human NCI/ADR cells after 72 hrs by sulforhodamine B test; assay type: functional, cell-based; details: NCI/ADR-RES
DLD-1 [8] = experiment: Antitumor activity against Pgp expressing multidrug resistant human DLD1 cells xenografted SCID mouse assessed as tumor growth at 20 mg/kg, iv administered for 3 days after 167 days; assay type: functional, organism-based; design: dose 20 mg/kg
In short: (§1)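 Female SCID mice (6-8 weeks), 5 per treated group, 10 untreated controls, bearing DLD-1 (Pgp+) human colon xenografts. Dosing was iv by tail vein from day 5 after implant, ×3. Stock was 30 mg/mL in Tween-80/ethanol 1:1, diluted in 0.9% saline. Caliper volume V=0.4·l·w² every 3-4 days. Growth delay was time to 600 mm3, interpolated from log(volume) vs time. Cox-Mantel test was used versus control. Cure meant no palpable tumor on day 167.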

DLD-1 [9] = experiment: Antitumor activity against Pgp expressing multidrug resistant human DLD1 cells xenografted SCID mouse assessed as tumor growth delay at 20 mg/kg, iv administered for 3 days; assay type: functional; in short: as §1
Mus musculus = experiment: Toxicity in Pgp expressing multidrug resistant human DLD1 cells xenografted SCID mouse at 20 mg/kg, iv administered for 3 days; assay type: organism-based, DLD-1; design: dose 20 mg/kg, route intravenous; details: in vivo, 72 h
In short: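 Female SCID mice with DLD-1 (Pgp+) colon xenografts, 5 per group. Dosing was iv by tail vein, 20 mg/kg ×3 from day 5 post-implant, in Tween-80/ethanol diluted with saline. Toxicity was counted as animals that died or lost more than 20% body weight.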

[10] = Cytotoxicity against paclitaxel resistant human 1A9PTX10 cells expressing class 1 beta-tubulin mutant after 72 hrs; assay type: functional, cell-based; details: 1A9/ptx-10, 72 h
[11] = Cytotoxicity against paclitaxel resistant human 1A9PTX22 cells expressing class 1 beta-tubulin mutant after 72 hrs; assay type: functional, cell-based; details: 1A9/ptx-22, 72 h
A2780 = experiment: Cytotoxicity against human A2780 cells after 72 hrs; assay type: functional, cell-based; details: A2780, 72 h
Bos taurus [12] = species on record: Bos taurus; experiment: Induction of calf brain tubulin polymerization at 10 uM in after 5 mins in absence of GTP by spectrophotometric assay
CFPAC-1 [13] = experiment: Cytotoxicity against multidrug resistant human CFPAC1 cells after 72 hrs by MTT assay; assay type: functional, cell-based; details: CFPAC-1, 72 h
In short: (§2)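 Pancreatic lines were cultured per ATCC, seeded at 2.5 × 10^4 cells/well and allowed to adhere overnight. The medium was replaced with drug diluted from a 10 mM DMSO stock, or vehicle, for 72 h, in triplicate, with at least three independent trials. MTT at 0.5 mg/mL was added for 3 h, formazan was dissolved in acidified isopropanol, and A570 was read. IC50 came from sigmoid-Emax nonlinear regression.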

MIA PaCa-2 = experiment: Cytotoxicity against multidrug resistant human MIAPaCa2 cells after 72 hrs by MTT assay; assay type: functional, cell-based; details: MIA PaCa-2, 72 h; in short: as §2
BXPC-3 = experiment: Cytotoxicity against multidrug resistant human BxPC3 cells after 72 hrs by MTT assay; assay type: functional, cell-based; details: BXPC-3, 72 h; in short: as §2
PANC-1 = experiment: Cytotoxicity against multidrug resistant human PANC1 cells after 72 hrs by MTT assay; assay type: functional, cell-based; details: PANC-1, 72 h; in short: as §2
DLD-1 [14] = experiment: Antitumor activity against Pgp expressing multidrug resistant human DLD1 cells xenografted SCID mouse assessed as tumor growth at 10 mg/kg, iv administered for 3 days after 167 days; assay type: functional, organism-based; design: dose 10 mg/kg; in short: as §1
Bos taurus [15] = species on record: Bos taurus; experiment: Induction of calf brain tubulin polymerization at 10 uM after 12 mins in presence of GTP by spectrophotometric assay
In short: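 Calf brain microtubule protein, 1 mg/mL in MES buffer with 3 M glycerol, was assembled at 37 °C with 1 mM GTP and 10 µM drug. Turbidity was followed at 350 nm. Tubulin stored in liquid nitrogen was centrifuged just before use and adjusted to 1 mg/mL. CaCl2 (6 mM) was added at 50 min to follow depolymerization.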

[16] = Cytotoxicity against human primary pancreatic ductal cells after 72 hrs by MTT assay; assay type: cell-based
DLD-1 [17] = experiment: Antitumor activity against Pgp expressing multidrug resistant human DLD1 cells xenografted SCID mouse assessed as tumor growth delay at 10 mg/kg, iv administered for 3 days; assay type: functional; in short: as §1
DLD-1 [18] = experiment: Antitumor activity against Pgp expressing multidrug resistant human DLD1 cells xenografted SCID mouse assessed as tumor growth delay at 40 mg/kg, iv administered for 3 days; assay type: functional; in short: as §1
CFPAC-1 [19] = experiment: Antitumor activity against mdr1 expressing multidrug resistant human CFPAC1 cells xenografted Swiss mouse assessed as reduction in tumor volume at 20 mg/kg, iv administered for 3 days after 8 weeks; assay type: functional, organism-based; design: dose 20 mg/kg
In short: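 CFPAC-1 (mdr1-high) pancreatic cells, 1 × 10^6 in 200 µL PBS, were injected into both flanks. Treatment began on day 19 at about 100 mm3. Dosing was iv by tail vein on days 19, 22 and 25 at 20 mg/kg each (60 mg/kg total). Stock was 30 mg/mL in Tween-80/ethanol 1:1, diluted in PBS to 0.2 mL. Caliper volume was V=0.4·l·w².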

| Structure (SMILES) | pIC50 (MCF7 [1]) | pIC50 [2] | Activity (Bos taurus [3]) | Ratio IC50 (MCF7 [4]) | pIC50 [6] | Ratio IC50 (C6) | pIC50 [7] | Activity (DLD-1 [8]) | Activity (DLD-1 [9]) [days] | pIC50 [10] | pIC50 [11] | pIC50 (A2780) | pIC50 (CFPAC-1 [13]) | pIC50 (MIA PaCa-2) | pIC50 (BXPC-3) | pIC50 (PANC-1) | further results |
| --- | --- | --- | --- | --- | --- | --- | --- | --- | --- | --- | --- | --- | --- | --- | --- | --- | --- |
| COC(=O)O[C@H]1C(=O)[C@@]2(C)[C@H]([C@H](OC(=O)c3cccc(OC)c3)[C@]3(O)C[C@H](OC(=O)[C@H](O)[C@H](C=C(C)C)NC(=O)OC(C)(C)C)C(C)=C1C3(C)C)[C@]1(OC(C)=O)CO[C@@H]1C[C@@H]2O | 9.40 | 9.22 | Active | 3.5 | 8.80 | 2.7 | 8.85 |  |  |  |  |  |  |  |  |  | Activity (Bos taurus [5]): Active |
| CC(=O)O[C@H]1C(=O)[C@@]2(C)[C@H]([C@H](OC(=O)c3ccccc3)[C@]3(O)C[C@H](OC(=O)[C@H](O)[C@@H](NC(=O)c4ccccc4)c4ccccc4)C(C)=C1C3(C)C)[C@]1(OC(C)=O)CO[C@@H]1C[C@@H]2O [PACLITAXEL] |  |  |  |  | 6.46 |  | 6.52 | inactive | 8 | 6.27 | 6.79 | 8.86 |  |  |  |  | Activity (Mus musculus): Non-toxic |
| CCC(=O)O[C@H]1C(=O)[C@@]2(C)[C@H]([C@H](OC(=O)c3cccc(OC)c3)[C@]3(O)C[C@H](OC(=O)[C@H](O)[C@H](C=C(C)C)NC(=O)OC(C)(C)C)C(C)=C1C3(C)C)[C@]1(OC(C)=O)CO[C@@H]1C[C@@H]2O | 9.44 | 9.00 | Active |  |  |  | 9.48 |  |  | 8.44 | 8.41 | 9.12 | 9.05 | 9.17 | 8.52 | 7.65 | Activity (Bos taurus [12]): > 90% |
| CC(=O)O[C@@]12CO[C@@H]1C[C@H](O)[C@@]1(C)C(=O)[C@H](OC(=O)C3CC3)C3=C(C)[C@@H](OC(=O)[C@H](O)[C@H](C=C(C)C)NC(=O)OC(C)(C)C)C[C@@](O)([C@@H](OC(=O)c4ccccc4)[C@H]21)C3(C)C |  |  | Active |  |  |  | 8.41 | Active | >150 | 8.05 | 8.40 | 9.36 | 9.08 | 9.04 | 8.98 | 8.43 | Activity (DLD-1 [14]): inactive; Activity (Bos taurus [15]): 90%; Activity [16]: Non-toxic; Activity (DLD-1 [17]): 37 days; Activity (DLD-1 [18]): >150 days; Activity (CFPAC-1 [19]): Active |
| CCC(=O)O[C@H]1C(=O)[C@@]2(C)[C@H]([C@H](OC(=O)c3cccc(OC)c3)[C@]3(O)C[C@H](OC(=O)[C@H](O)[C@H](C=C(C)C)NC(=O)OC4CCCCC4)C(C)=C1C3(C)C)[C@]1(OC(C)=O)CO[C@@H]1C[C@@H]2O | 8.84 | 8.91 |  | 9.7 | 7.83 | 12 | 7.85 |  |  |  |  |  |  |  |  |  |  |
| COc1cccc(C(=O)O[C@H]2[C@@H]3[C@]4(OC(C)=O)CO[C@@H]4C[C@H](O)[C@@]3(C)C(=O)[C@H](OC(=O)c3ccccc3OC)C3=C(C)[C@@H](OC(=O)[C@H](O)[C@H](C=C(C)C)NC(=O)OC(C)(C)C)C[C@]2(O)C3(C)C)c1 | 8.96 | 9.40 |  | 3 | 9.05 | 2.3 | 8.48 |  |  |  |  |  |  |  |  |  |  |

— ChEMBL document CHEMBL1150351, “Design, synthesis, and biological evaluation of new-generation taxoids” (J Med Chem, 2008)
